The structures appear in SMILES notation. Calls of active or inactive are those of the source. The rule behind the calls is not given here.

A short description of assay [1]: Inhibition of Neisseria meningitidis alpha-1,4-galactosyltransferase assessed as enzyme activity using lactose as substrate preincubated for 10 mins followed by lactose and UDP-Gal addition measured after 20 mins by malachite green dye-based assay. The gist of the method:
(§1)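 Enzyme (DTT-activated) with MnCl2 5 mM, CIP 10 U/mL, lysozyme 1 mg/mL, 0.01% Triton, 13 mM HEPES pH 7.0 and inhibitor in DMSO (10% final) pre-incubated 10 min at 30 °C before UDP-Gal (28 µM) plus lactose (2 mM) added; 20 min at 30 °C; UDP read by malachite green at 620 nm versus UDP standard curve, background-corrected; triplicate.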

In assay [2] the test system is Neisseria meningitidis. Briefly: Inhibition of Neisseria meningitidis alpha-1,4-galactosyltransferase at 0.1 to 100 uM using lactose as substrate preincubated with compoundfollowed by substrate/UDP-Gal addition measured after 20 min by malachite green dye-based assay. The procedure, abridged:
as §1

In assay [3] the test system is Neisseria meningitidis. The assay is described as follows: Inhibition of Neisseria meningitidis alpha-1,4-galactosyltransferase assessed as rate constant for enzyme activity at 0.5 uM using lactose as substrate preincubated with substrate measured after 20 mins in presence of UDP-Gal. The procedure, abridged:
(§2)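 Activity measured at a series of inhibitor concentrations (0.5-200 µM range overall) after pre-incubation with LgtC for 0, 5, 10, 20 and 30 min, using the pre-incubation protocols (lactose 2 mM, UDP-Gal 28 µM, 20 min at 30 °C, malachite green); % of DMSO control plotted semi-logarithmically versus pre-incubation time to give kobs; kobs versus concentration gave Ki and kinact; triplicate.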

Assay [4] has as its system Neisseria meningitidis. Briefly: Inhibition of Neisseria meningitidis alpha-1,4-galactosyltransferase assessed as rate constant for enzyme activity at 10 uM using lactose as substrate preincubated with substrate measured after 20 mins in presence of UDP-Gal. The procedure, abridged: as §2
The subject of assay [5] is Neisseria meningitidis. Briefly: Inhibition of Neisseria meningitidis alpha-1,4-galactosyltransferase assessed as rate constant for enzyme activity at 50 uM using lactose as substrate preincubated with substrate measured after 20 mins in presence of UDP-Gal. The procedure, abridged:
as §2

Assay [6] has as its system Neisseria meningitidis. Briefly: Inhibition of Neisseria meningitidis alpha-1,4-galactosyltransferase assessed as rate constant for enzyme activity at 4 uM using lactose as substrate preincubated with substrate measured after 20 mins in presence of UDP-Gal. The procedure, abridged:
as §2

A further assay is filed under the species Bos taurus. The assay is described as follows: Inhibition of bovine beta-1,4-galactosyltransferase at 0.1 to 50 uM using UDP as substrate after 20 mins by malachite green dye-based assay.
Assay [7] in a line: Inhibition of Neisseria meningitidis alpha-1,4-galactosyltransferase assessed as enzyme activity using lactose as substrate preincubated for 20 mins followed by lactose and UDP-Gal addition measured after 20 mins by malachite green dye-based assay.
Assay [8] is described as follows: Inhibition of Neisseria meningitidis alpha-1,4-galactosyltransferase assessed as enzyme activity using lactose as substrate preincubated for 5 mins followed by lactose and UDP-Gal addition measured after 20 mins by malachite green dye-based assay.
Assay [9] relates to Neisseria meningitidis. Briefly: Inhibition of Neisseria meningitidis alpha-1,4-galactosyltransferase assessed as consumption of donor UDP-Gal by measuring turnover rate at 0.1 to 100 uM using lactose as substrate preincubated with lactose for 10 mins followed by UDP-Gal addition measured after 20 mins by malachite green dye-based assay relative to total UDP-Gal used. The procedure, abridged:
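Pre-incubation 10 min at 30 °C of activated LgtC, inhibitor (10% DMSO final) and lactose 2 mM in 13 mM HEPES pH 7.0 with MnCl2 5 mM, CIP 10 U/mL, lysozyme 1 mg/mL, 0.01% Triton; reaction started with UDP-Gal 28 µM, 20 min at 30 °C; malachite green readout at 620 nm against UDP standards; triplicate.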

Assay [10] has as its system Neisseria meningitidis. The assay is described as follows: Inhibition of Neisseria meningitidis alpha-1,4-galactosyltransferase assessed as rate constant for enzyme activity at 25 uM using lactose as substrate preincubated with substrate measured after 20 mins in presence of UDP-Gal. The gist of the method:
as §2

In assay [11] the test system is Neisseria meningitidis. Briefly: Inhibition of Neisseria meningitidis alpha-1,4-galactosyltransferase assessed as consumption of donor UDP-Gal by measuring turnover rate at 0.1 to 100 uM using lactose as substrate preincubated for 10 mins followed by substrate and UDP-Gal addition measured after 20 mins by malachite green dye-based assay relative to total UDP-Gal used. The gist of the method:
as §1

A short description of assay [12]: Inhibition of Neisseria meningitidis alpha-1,4-galactosyltransferase assessed as enzyme activity using lactose as substrate preincubated for 30 mins followed by lactose and UDP-Gal addition measured after 20 mins by malachite green dye-based assay.
Assay [13] deals with Neisseria meningitidis. Briefly: (§3) Inhibition of Neisseria meningitidis alpha-1,4-galactosyltransferase assessed as enzyme activity using lactose as substrate preincubated for 0 to 30 mins measured after 20 mins in presence of UDP-Gal.
The nature of assay [14]: as §3.
Assay [15] can be described thus: Inhibition of Neisseria meningitidis alpha-1,4-galactosyltransferase assessed as enzyme activity using lactose as substrate in presence of UDP-Gal measured after 20 min by malachite green dye-based assay. The gist of the method: (§4)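 No pre-incubation: DTT-activated LgtC with MnCl2 5 mM, CIP 10 U/mL, egg-white lysozyme 1 mg/mL, 0.01% Triton, 13 mM HEPES pH 7.0, lactose 2 mM, inhibitor in DMSO (10% final); started with UDP-Gal 28 µM, 20 min at 30 °C, 20-50% donor turnover. Malachite green read at 620 nm against a UDP calibration curve, background without acceptor subtracted, % of assay window; triplicate minimum; IC50 from sigmoidal fit.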

Assay [16] is described as follows: Inhibition of Neisseria meningitidis alpha-1,4-galactosyltransferase assessed as enzyme activity using lactose as substrate preincubated for 60 mins followed by lactose and UDP-Gal addition measured after 20 mins by malachite green dye-based assay.
A short description of assay [17]: Inhibition of Neisseria meningitidis alpha-1,4-galactosyltransferase assessed as enzyme activity using lactose as substrate preincubated for 180 mins followed by lactose and UDP-Gal addition measured after 20 mins by malachite green dye-based assay.
The test system of assay [18] is Neisseria meningitidis. The assay is described as follows: Inhibition of Neisseria meningitidis alpha-1,4-galactosyltransferase assessed as consumption of donor UDP-Gal by measuring turnover rate at 0.1 to 100 uM using lactose as substrate preincubated for 10 mins with UDP-Gal followed by lactose addition measured after 20 mins by malachite green dye-based assay relative to total amount of UDP-Gal used. The gist of the method:
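LgtC pre-incubated 10 min at 30 °C with inhibitor (DMSO, 10% final) and UDP-Gal 28 µM in 13 mM HEPES pH 7.0 with MnCl2 5 mM, CIP 10 U/mL, lysozyme 1 mg/mL, 0.01% Triton; lactose 2 mM then added, 20 min at 30 °C; malachite green absorbance at 620 nm converted via UDP calibration; triplicate.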

Assay [19] deals with Neisseria meningitidis. The assay is described as follows: Inhibition of Neisseria meningitidis alpha-1,4-galactosyltransferase assessed as consumption of donor UDP-Gal by measuring turnover rate at 0.1 to 100 uM using lactose as substrate in presence of UDP-Gal measured after 20 min by malachite green dye-based assay relative to total amount of UDP-Gal used. The gist of the method:
as §4

The subject of assay [20] is Neisseria meningitidis. The assay is described as follows: Inhibition of Neisseria meningitidis alpha-1,4-galactosyltransferase assessed as consumption of donor UDP-Gal by measuring turnover rate at 0.1 to 50 uM using lactose as substrate preincubated for 5 mins followed by lactose and UDP-Gal addition measured after 20 mins by malachite green dye-based assay relative to total UDP-Gal used.

As usually defined, the IC50 is the concentration that gives 50% inhibition. The term inhibition denotes the relative decrease from the control value, in per cent. As a reminder, the Ki is a measure of affinity in units of concentration, obtained from inhibition or displacement. Turning to `O=C1/C(=C\c2cccc(OCc3ccccc3)c2)C(C(F)(F)F)=NN1c1ccccc1`, the IC50 in [1] is greater than 50 µM; in assay [7] it was 38 µM; in assay [8], greater than 50 µM; in assay [12], 17.6 µM; in [15], greater than 100 µM; in [16], 9 µM. For the same compound, in [17], the IC50 was 6 µM. For the same compound, the inhibition result with Neisseria meningitidis [2] and in the assay listed under Bos taurus was “inactive” throughout. The K stood at 0.002 min⁻¹ in the assay on Neisseria meningitidis [3]; 0.011 min⁻¹ with Neisseria meningitidis [4]; 0.068 min⁻¹ with Neisseria meningitidis [5]; 0.007 min⁻¹ in the assay with Neisseria meningitidis [6]; 0.033 min⁻¹ in the assay with Neisseria meningitidis [10]. The inhibition was 23% with Neisseria meningitidis [9], 25 to 41% in the assay with Neisseria meningitidis [11], 29% in the assay on Neisseria meningitidis [18] and 29% in the assay on Neisseria meningitidis [19]. Besides, the Kinact with Neisseria meningitidis [13] stood at 0.104 min⁻¹. For the same compound, the Ki in assay [14] came out at 46.3 µM.
For `COc1ccc(/C=C2\C(=O)N(c3ccccc3)N=C2C(F)(F)F)cc1Br`, the 50% inhibitory concentration (IC50) was 15.8 µM in [1]; 6.5 µM in [7]; 24 µM in assay [8]; 3.1 µM in assay [12]; greater than 50 µM in assay [15]; 3.1 µM in assay [16]. Moreover, in assay [17], the half-maximal inhibitory concentration (IC50) is 5.5 µM. In addition, the inhibition entry with Neisseria meningitidis [2] and in the assay filed under Bos taurus was “inactive” throughout. Moreover, the K in the assay with Neisseria meningitidis [3] was 0.006 min⁻¹; in the assay with Neisseria meningitidis [4], 0.039 min⁻¹; in the assay on Neisseria meningitidis [5], 0.048 min⁻¹; with Neisseria meningitidis [6] it was 0.023 min⁻¹; in the assay on Neisseria meningitidis [10], 0.047 min⁻¹. The inhibition in the assay on Neisseria meningitidis [9] is 23%; with Neisseria meningitidis [11], 25%; in the assay with Neisseria meningitidis [18] it was 30%; in the assay on Neisseria meningitidis [19] it was 30%; in the assay on Neisseria meningitidis [20], 32%. Moreover, in the assay with Neisseria meningitidis [13], the Kinact was determined as 0.0535 min⁻¹. Also, in assay [14], the Ki came out at 4.4 µM.

Source of the values: ChEMBL document CHEMBL4052634, “Covalent inhibitors of LgtC: A blueprint for the discovery of non-substrate-like inhibitors for bacterial glycosyltransferases” (Bioorg Med Chem, 2017).
